Here are results for four compounds from ChEMBL document CHEMBL1130008, “Structure-based design of a potent, selective, and irreversible inhibitor of the catalytic domain of the erbB receptor subfamily of protein tyrosine kinases” (J Med Chem, 1997).

Broadly, the Kd is the concentration at which binding is half-saturated. A higher Kd goes with a looser complex. One may read the IC50 as the concentration that gives 50% inhibition. A low value points to inhibition by little substance. The inhibition is the relative decrease from the control value, in per cent.

Test [1] in a line: Affinity for mouse cyclic-AMP dependent Ser/Thr Kinase.
Test [2] deals with T1, Epidermal growth factor receptor (Homo sapiens, UniProt P00533). Description: Inhibition of erbB-1 receptor tyrosine kinase from A431 human epidermoid carcinoma cells. In kind it is cell-based, A-431. The gist of the method: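 Full-length erbB-1 purified from A431 cell lysate by anti-EGF-receptor antibody affinity resin and eluted with EGF. Run at 25 °C for 10 min, stopped with TCA, precipitate counted by scintillation.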

The target in test [3] is Receptor tyrosine-protein kinase erbB-2 (Homo sapiens, UniProt P04626). Description: Inhibition of human erbB-2 receptor tyrosine kinase.
For test [4], the target named is Fibroblast growth factor receptor (Homo sapiens) (UniProt P22607+P11362+P22455+P21802). Description: Inhibition of human fibroblast growth factor receptor (FGF) at 50 uM (no effect). Type of test: protein assay.
The target in test [5] is Platelet-derived growth factor receptor beta (Homo sapiens) (UniProt P09619). The test is described as follows: Inhibition of human Platelet-derived growth factor receptor at 50 uM (no effect).
Test [6] concerns the target Insulin receptor (Homo sapiens) (UniProt P06213). The test is described as follows: Inhibition of human insulin receptor tyrosine kinase at 50 uM (no effect).
Test [7] has as its target T1, Epidermal growth factor receptor. Description: Saturation rate constant for complex formation with human erbB-1 receptor. The gist of the method:
(§1)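 A431 full-length erbB-1 preincubated with 0.1–25 µM nucleoside in kinase buffer lacking ATP for 1, 5, 15 or 30 min. 10 µM [32P]ATP then started a 10 min, 25 °C poly(Glu,Tyr) phosphorylation. Activity as % of control on semilog plots gave pseudo-first-order constants, fitted hyperbolically against concentration. Run in duplicate.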

The target is the same in test [8]. Description: Inhibition of human erbB-1 receptor tyrosine kinase activity at 5 uM. The gist of the method:
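A431-derived full-length erbB-1 was preincubated with 5 µM nucleoside without ATP, then assayed with 10 µM [32P]ATP and poly(Glu,Tyr) at 25 °C for 10 min; a TCA-precipitate count gave the read-out. Reversibility was tested by treating with 1 mM dithiothreitol.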

For test [9] the target is unchanged. Description: (§2) Rate constant for inactivation of erbB-1 receptor of A431 human epidermoid carcinoma cells. The conditions noted are these: A-431. Type of test: cell-based. The gist of the method:
as §1

For test [10] the target is unchanged. Description: Half life for inactivation of erbB-1 receptor. The method, boiled down: as §1
Test [11] shares this target. The test is described as follows: Second order rate constant for inactivation of erbB-1 receptor of A431 human epidermoid carcinoma cells. The following applies: A-431. Type of test: cell-based. The gist of the method:
as §1

For test [12] the target is unchanged. Described as §2. Type of test: cell-based, A-431. The gist of the method:
as §1

Receptor tyrosine-protein kinase erbB-2, sequence (P04626 whole entry): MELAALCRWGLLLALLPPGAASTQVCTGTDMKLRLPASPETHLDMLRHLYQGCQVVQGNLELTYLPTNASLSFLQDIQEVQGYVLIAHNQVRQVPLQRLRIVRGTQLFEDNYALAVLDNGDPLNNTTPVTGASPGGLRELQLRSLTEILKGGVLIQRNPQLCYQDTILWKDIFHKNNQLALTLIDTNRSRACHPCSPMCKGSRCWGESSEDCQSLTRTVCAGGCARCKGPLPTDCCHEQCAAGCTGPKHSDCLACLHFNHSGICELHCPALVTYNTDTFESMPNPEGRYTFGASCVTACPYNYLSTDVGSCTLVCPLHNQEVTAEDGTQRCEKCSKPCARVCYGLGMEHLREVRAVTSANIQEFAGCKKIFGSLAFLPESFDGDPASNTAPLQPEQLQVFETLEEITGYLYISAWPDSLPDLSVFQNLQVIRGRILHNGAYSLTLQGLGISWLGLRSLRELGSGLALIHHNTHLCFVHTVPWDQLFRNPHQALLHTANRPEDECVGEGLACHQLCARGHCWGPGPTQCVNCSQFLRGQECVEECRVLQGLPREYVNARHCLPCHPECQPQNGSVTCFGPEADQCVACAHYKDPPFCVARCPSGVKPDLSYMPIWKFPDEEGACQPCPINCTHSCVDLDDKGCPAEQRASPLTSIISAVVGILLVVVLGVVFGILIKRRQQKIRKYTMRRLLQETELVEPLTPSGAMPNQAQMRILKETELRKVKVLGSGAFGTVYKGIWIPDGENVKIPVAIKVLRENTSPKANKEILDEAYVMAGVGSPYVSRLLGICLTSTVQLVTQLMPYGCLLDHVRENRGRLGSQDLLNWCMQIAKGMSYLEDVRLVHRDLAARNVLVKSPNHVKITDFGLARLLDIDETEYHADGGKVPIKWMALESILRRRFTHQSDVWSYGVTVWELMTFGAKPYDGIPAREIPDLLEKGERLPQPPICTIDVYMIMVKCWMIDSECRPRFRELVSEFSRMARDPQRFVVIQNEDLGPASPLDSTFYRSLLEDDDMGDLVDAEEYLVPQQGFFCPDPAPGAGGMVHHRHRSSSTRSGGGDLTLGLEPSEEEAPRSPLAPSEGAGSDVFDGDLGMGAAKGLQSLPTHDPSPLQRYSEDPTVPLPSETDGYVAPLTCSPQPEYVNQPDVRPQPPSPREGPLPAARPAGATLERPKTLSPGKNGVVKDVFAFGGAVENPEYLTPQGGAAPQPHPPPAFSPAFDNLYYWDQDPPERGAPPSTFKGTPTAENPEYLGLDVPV
Insulin receptor (Homo sapiens), sequence (P06213 28-758 limits assumed): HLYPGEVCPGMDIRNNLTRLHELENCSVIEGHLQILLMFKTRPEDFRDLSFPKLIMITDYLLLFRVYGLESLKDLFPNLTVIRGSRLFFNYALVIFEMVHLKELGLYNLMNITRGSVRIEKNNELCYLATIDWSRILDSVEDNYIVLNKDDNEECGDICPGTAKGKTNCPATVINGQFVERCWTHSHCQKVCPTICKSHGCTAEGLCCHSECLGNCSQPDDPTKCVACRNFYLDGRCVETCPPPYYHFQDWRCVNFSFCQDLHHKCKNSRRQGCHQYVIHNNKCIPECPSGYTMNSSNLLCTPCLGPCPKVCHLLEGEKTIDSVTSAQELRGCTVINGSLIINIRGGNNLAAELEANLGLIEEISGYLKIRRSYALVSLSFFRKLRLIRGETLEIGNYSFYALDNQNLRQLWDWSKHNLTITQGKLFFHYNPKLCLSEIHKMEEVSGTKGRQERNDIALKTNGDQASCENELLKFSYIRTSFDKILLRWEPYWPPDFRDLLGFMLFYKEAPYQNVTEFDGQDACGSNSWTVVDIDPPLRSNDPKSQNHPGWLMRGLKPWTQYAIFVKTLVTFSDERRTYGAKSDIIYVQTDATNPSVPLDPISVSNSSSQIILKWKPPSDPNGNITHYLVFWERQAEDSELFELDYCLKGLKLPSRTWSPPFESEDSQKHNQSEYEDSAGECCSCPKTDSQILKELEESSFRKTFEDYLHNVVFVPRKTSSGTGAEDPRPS
Insulin receptor (Homo sapiens), sequence (P06213 763-1382 limits assumed): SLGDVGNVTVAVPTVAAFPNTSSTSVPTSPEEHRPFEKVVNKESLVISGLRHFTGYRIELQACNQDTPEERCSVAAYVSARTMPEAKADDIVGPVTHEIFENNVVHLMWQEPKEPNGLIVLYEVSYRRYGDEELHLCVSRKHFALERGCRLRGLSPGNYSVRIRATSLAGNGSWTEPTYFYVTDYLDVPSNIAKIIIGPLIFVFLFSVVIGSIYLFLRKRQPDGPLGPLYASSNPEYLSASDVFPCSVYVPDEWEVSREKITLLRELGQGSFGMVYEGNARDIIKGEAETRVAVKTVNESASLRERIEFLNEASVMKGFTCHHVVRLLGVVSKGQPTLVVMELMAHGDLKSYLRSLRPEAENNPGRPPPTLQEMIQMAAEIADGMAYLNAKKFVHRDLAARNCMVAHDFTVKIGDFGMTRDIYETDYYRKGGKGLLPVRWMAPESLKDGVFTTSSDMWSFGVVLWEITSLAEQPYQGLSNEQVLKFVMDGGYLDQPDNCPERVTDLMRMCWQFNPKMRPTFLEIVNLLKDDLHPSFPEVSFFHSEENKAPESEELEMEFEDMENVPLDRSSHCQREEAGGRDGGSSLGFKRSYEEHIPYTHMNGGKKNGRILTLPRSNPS
Platelet-derived growth factor receptor beta (Homo sapiens), sequence (P09619 whole entry): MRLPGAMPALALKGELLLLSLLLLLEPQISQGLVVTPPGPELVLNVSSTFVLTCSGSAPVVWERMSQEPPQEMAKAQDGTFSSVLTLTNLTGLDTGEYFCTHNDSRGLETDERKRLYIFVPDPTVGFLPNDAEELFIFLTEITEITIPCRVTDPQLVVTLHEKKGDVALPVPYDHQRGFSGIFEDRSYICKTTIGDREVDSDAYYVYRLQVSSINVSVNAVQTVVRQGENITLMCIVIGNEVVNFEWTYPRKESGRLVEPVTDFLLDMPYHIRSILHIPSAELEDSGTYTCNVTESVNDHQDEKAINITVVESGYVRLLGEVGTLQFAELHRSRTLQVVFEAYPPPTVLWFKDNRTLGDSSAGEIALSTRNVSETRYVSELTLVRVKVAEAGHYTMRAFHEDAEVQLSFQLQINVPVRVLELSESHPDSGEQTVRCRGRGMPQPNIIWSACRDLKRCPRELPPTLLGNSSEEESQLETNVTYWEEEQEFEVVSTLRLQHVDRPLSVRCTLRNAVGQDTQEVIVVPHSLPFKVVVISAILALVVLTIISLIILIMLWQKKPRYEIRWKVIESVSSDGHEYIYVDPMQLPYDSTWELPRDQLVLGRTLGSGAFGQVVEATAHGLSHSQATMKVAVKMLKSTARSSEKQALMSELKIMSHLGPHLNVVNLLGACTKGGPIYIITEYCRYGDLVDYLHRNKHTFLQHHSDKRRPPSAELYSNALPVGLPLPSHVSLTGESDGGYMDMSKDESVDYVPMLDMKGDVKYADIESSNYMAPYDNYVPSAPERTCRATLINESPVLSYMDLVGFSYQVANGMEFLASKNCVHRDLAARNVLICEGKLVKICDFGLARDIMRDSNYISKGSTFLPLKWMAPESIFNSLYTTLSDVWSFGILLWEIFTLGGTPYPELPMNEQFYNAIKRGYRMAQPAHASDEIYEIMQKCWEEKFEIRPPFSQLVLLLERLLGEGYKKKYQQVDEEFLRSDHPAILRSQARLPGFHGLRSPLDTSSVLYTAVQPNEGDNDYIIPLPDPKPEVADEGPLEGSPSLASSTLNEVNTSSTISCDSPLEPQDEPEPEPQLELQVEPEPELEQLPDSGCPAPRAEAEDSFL

`Nc1ncnc2c1ncn2[C@@H]1O[C@H](COP(=O)(O)OP(=O)(O)O)[C@@H](O)[C@H]1O` [ADENOSINE DIPHOSPHATE]: the Kd in test [1] stood at 10 µM.

For `Nc1ncnc2c1ncn2[C@@H]1O[C@H](CO)[C@@H](O)[C@H]1O` [ADENOSINE], the IC50 in test [2] is 195 µM; in test [3], ~1600 µM. For the same compound, in [1], binding was put at a Kd of 35 µM. The Concentration in test [4], in test [5] and in [6] was 50 µM in each case.

Consider `Nc1ncnc2c1ncn2[C@@H]1O[C@H](CO)[C@@H](O)[C@H]1S`, for which, in [7], the KS came to 1 µM. Further, in test [8], the inhibition is 70%. Further, the kmax in test [9] came to 0.0023 s⁻¹. Moreover, the T1/2 in [10] was determined as 5 min. The compound further returned an IC50 in test [3] of 45 µM. The compound also came in with a kmax/KS in test [11] of 2000 M⁻¹ s⁻¹. The Concentration in test [4], in test [5] and in [6] was 50 µM in each case. The affinity in test [12], expressed as Kd, was 1 µM.

Compound `Nc1ncnc2c1ncn2[C@@H]1O[C@H](COP(=O)(O)OP(=O)(O)OP(=O)(O)O)[C@@H](O)[C@H]1O` [ADENOSINE TRIPHOSPHATE] returned a Kd in test [1] of 10 µM.
